ChEMBL document CHEMBL3580554, “Design, synthesis, and anticonvulsant activity of new hybrid compounds derived from 2-(2,5-dioxopyrrolidin-1-yl)propanamides and 2-(2,5-dioxopyrrolidin-1-yl)butanamides” (J Med Chem, 2015)

Legend:
[1] = test system: Liver microsome; test: Drug level in human liver microsomes treated with 50 uM 1-(1-Oxo-1-{4-[3-(trifluoromethyl)phenyl]piperazin-1-yl}-propan-2-yl)pyrrolidine-2,5-dione assessed as compound formation in presence of NADPH regeneration system pre-incubated at 37 degC for 5 min and measured 2 hrs after post NADPH system addition by UPLC and LC-MS/MS method; format: ADME
Method in brief: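 The compound was incubated 2 h with human liver microsomes. Metabolites were detected by full-scan chromatogram and identified by LC/MS from their [M+H]+ molecular masses.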

[2] = species: Rattus norvegicus; test: Inhibition of [125I]omega-conotoxin GVIA binding to N-type calcium channel in rat cerebral cortex synaptosomes at 100 uM incubated for 30 mins by scintillation counting based radioligand displacement assay; format: subcellular
[3] = species: Rattus norvegicus; test: Inhibition of [3H]BTX binding to sodium channel site 2 in rat cerebral cortex synaptosomes at 10 uM incubated for 60 mins by scintillation counting based radioligand displacement assay; format: subcellular
Method in brief: (§1)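 Synaptoneurosomal preparations from rat cerebral cortex were used. The read-out was inhibition of specific [3H]BTX binding to the voltage-sensitive sodium channel (site 2), expressed as % inhibition of control specific binding. Compounds were tested at 1, 10, 100 and 500 μM. Inhibition above 50% was taken as significant.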

[4] = species: Rattus norvegicus; test: Inhibition of [3H]BTX binding to sodium channel site 2 in rat cerebral cortex synaptosomes at 1 uM incubated for 60 mins by scintillation counting based radioligand displacement assay; format: subcellular; method in brief: as §1
[5] = species: Rattus norvegicus; test: Inhibition of [3H]BTX binding to sodium channel site 2 in rat cerebral cortex synaptosomes at 100 uM incubated for 60 mins by scintillation counting based radioligand displacement assay; format: subcellular; method in brief: as §1
[6] = species: Rattus norvegicus; test: Inhibition of [3H]BTX binding to sodium channel site 2 in rat cerebral cortex synaptosomes at 500 uM incubated for 60 mins by scintillation counting based radioligand displacement assay; format: subcellular; method in brief: as §1
[7] = test system: Mus musculus; test: Anticonvulsant activity in Swiss mouse assessed as protection against seizures at 300 mg/kg, ip dosed 0.25 hrs before initiation of maximal electroconvulsions by maximal electroshock test; format: functional
Method in brief: (§2)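 Mice were dosed i.p. at a fixed 300 or 100 mg/kg (6 Hz: 100 mg/kg only). Protection was then scored against MES, sc PTZ or 6 Hz seizures at pretreatment times of 0.25, 0.5, 1 and 2 h. Groups were four mice, scored as number protected / number tested. This also gives the time course and time of peak effect.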

[8] = test system: Mus musculus; test: Anticonvulsant activity in Swiss mouse assessed as protection against seizures at 100 mg/kg, ip dosed 1 hr before initiation of maximal electroconvulsions by maximal electroshock test; format: functional; method in brief: as §2
[9] = test system: Mus musculus; test: Anticonvulsant activity in Swiss mouse assessed as protection against seizures at 300 mg/kg, ip dosed 0.5 hrs before initiation of maximal electroconvulsions by maximal electroshock test; format: functional; method in brief: as §2
[10] = test system: Mus musculus; test: Anticonvulsant activity in Swiss mouse assessed as protection against seizures at 300 mg/kg, ip dosed 2 hrs before initiation of maximal electroconvulsions by maximal electroshock test; format: functional; method in brief: as §2
[11] = test system: Mus musculus; test: Anticonvulsant activity in Swiss mouse assessed as protection against seizures at 100 mg/kg, ip dosed 0.5 hrs before initiation of maximal electroconvulsions by maximal electroshock test; format: functional; method in brief: as §2
[12] = test system: Mus musculus; test: Anticonvulsant activity in ip dosed Swiss mouse assessed as protection against seizures measured at 0.25 hrs of time to peak effect by maximal electroshock test; format: functional
Method in brief: (§3)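 Median effective doses (ED50, mg/kg) were determined i.p. in mice at the time of peak effect in the MES, sc PTZ or 6 Hz tests. Only compounds giving at least 50% protection at 100 mg/kg in that test were taken forward.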

[13] = test system: Mus musculus; test: Anticonvulsant activity in Swiss mouse assessed as protection against seizures at 300 mg/kg, ip dosed 1 hr before initiation of maximal electroconvulsions by maximal electroshock test; format: functional; method in brief: as §2
[14] = test system: Mus musculus; test: Anticonvulsant activity in Swiss mouse assessed as protection against seizures at 100 mg/kg, ip dosed 2 hrs before initiation of maximal electroconvulsions by maximal electroshock test; format: functional; method in brief: as §2
[15] = test system: Mus musculus; test: Anticonvulsant activity in Swiss mouse assessed as protection against seizures at 100 mg/kg, ip dosed 0.25 hrs before initiation of maximal electroconvulsions by maximal electroshock test; format: functional; method in brief: as §2
[16] = test system: Mus musculus; test: Anticonvulsant activity in Swiss mouse model of 6 Hz psychomotor seizure mode assessed as protection against seizures at 100 mg/kg, ip dosed 0.25 hrs before 6 Hz electrical stimulation by 6 Hz test; format: functional; method in brief: as §2
[17] = test system: Mus musculus; test: Anticonvulsant activity in Swiss mouse model of 6 Hz psychomotor seizure mode assessed as protection against seizures at 100 mg/kg, ip dosed 0.5 hrs before 6 Hz electrical stimulation by 6 Hz test; format: functional; method in brief: as §2
[18] = test system: Mus musculus; test: Anticonvulsant activity in Swiss mouse model of 6 Hz psychomotor seizure mode assessed as protection against seizures at 100 mg/kg, ip dosed 1 hr before 6 Hz electrical stimulation by 6 Hz test; format: functional; method in brief: as §2
[19] = test system: Mus musculus; test: Protective index, ratio of neurotoxic TD50 in Swiss mouse by Chimney test to anticonvulsant ED50 in Swiss mouse measured at 0.5 hrs of time to peak effect by subcutaneous pentylenetetrazole seizure test; format: functional
Method in brief: (§4)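 Protective index was calculated as TD50 (chimney test, mouse, i.p.) divided by ED50 from the matching MES, sc PTZ or 6 Hz test, both taken at the time of peak effect.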

[20] = test system: Mus musculus; test: Anticonvulsant activity in ip dosed Swiss mouse assessed as protection against seizures measured at 0.5 hrs of time to peak effect by maximal electroshock test; format: functional; method in brief: as §3
[21] = species: Mus musculus; test: Protective index, ratio of neurotoxic TD50 in Swiss mouse by Chimney test to anticonvulsant ED50 in Swiss mouse measured at 0.5 hrs of time to peak effect by maximal electroshock test; method in brief: as §4
[22] = test system: Mus musculus; test: Anticonvulsant activity in Swiss mouse assessed as protection against seizures at 300 mg/kg, ip dosed 1 hr before pentylenetetrazole challenge by subcutaneous pentylenetetrazole seizure test; format: functional; method in brief: as §2
[23] = test system: Mus musculus; test: Anticonvulsant activity in Swiss mouse assessed as protection against seizures at 300 mg/kg, ip dosed 2 hrs before pentylenetetrazole challenge by subcutaneous pentylenetetrazole seizure test; format: functional; method in brief: as §2
[24] = test system: Mus musculus; test: Anticonvulsant activity in ip dosed Swiss mouse assessed as protection against seizures measured at 0.5 hrs of time to peak effect by 6 Hz test by 6 Hz psychomotor seizure test; format: functional; method in brief: as §3
[25] = test system: Mus musculus; test: Anticonvulsant activity in Swiss mouse assessed as protection against seizures at 100 mg/kg, ip dosed 0.25 hrs before pentylenetetrazole challenge by subcutaneous pentylenetetrazole seizure test; format: functional; method in brief: as §2
[26] = species: Mus musculus; test: Protective index, ratio of neurotoxic TD50 in Swiss mouse by Chimney test to anticonvulsant ED50 in Swiss mouse measured at 0.5 hrs of time to peak effect by 6 Hz test by 6 Hz psychomotor seizure test; format: functional; method in brief: as §4
[27] = test system: Mus musculus; test: Anticonvulsant activity in Swiss mouse assessed as protection against seizures at 300 mg/kg, ip dosed 0.5 hrs before pentylenetetrazole challenge by subcutaneous pentylenetetrazole seizure test; format: functional; method in brief: as §2
[28] = test system: Mus musculus; test: Anticonvulsant activity in Swiss mouse assessed as protection against seizures at 100 mg/kg, ip dosed 2 hrs before pentylenetetrazole challenge by subcutaneous pentylenetetrazole seizure test; format: functional; method in brief: as §2
[29] = test system: Mus musculus; test: Anticonvulsant activity in Swiss mouse model of 6 Hz psychomotor seizure mode assessed as protection against seizures at 100 mg/kg, ip dosed 2 hrs before 6 Hz electrical stimulation by 6 Hz test; format: functional; method in brief: as §2
[30] = test system: Mus musculus; test: Anticonvulsant activity in ip dosed Swiss mouse assessed as protection against seizures measured at 0.5 hrs of time to peak effect by subcutaneous pentylenetetrazole seizure test; format: functional; method in brief: as §3
[31] = Toxicity in ip dosed Swiss mouse assessed as induction of motor performance impairment measured within 60 seconds measured at 0.5 hrs of time to peak effect by Chimney test; format: organism-based; settings: in vivo
Method in brief: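 Neurotoxicity was measured i.p. in mice by the chimney test for motor impairment. It was given as the median neurotoxic dose (TD50, mg/kg) at the time of peak effect.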

[32] = test system: Mus musculus; test: Anticonvulsant activity in Swiss mouse assessed as protection against seizures at 100 mg/kg, ip dosed 1 hr before pentylenetetrazole challenge by subcutaneous pentylenetetrazole seizure test; format: functional; method in brief: as §2
[33] = test system: Mus musculus; test: Anticonvulsant activity in Swiss mouse assessed as protection against seizures at 300 mg/kg, ip dosed 0.25 hrs before pentylenetetrazole challenge by subcutaneous pentylenetetrazole seizure test; format: functional; method in brief: as §2
[34] = test system: Mus musculus; test: Anticonvulsant activity in Swiss mouse assessed as protection against seizures at 100 mg/kg, ip dosed 0.5 hrs before pentylenetetrazole challenge by subcutaneous pentylenetetrazole seizure test; format: functional; method in brief: as §2

CC(C(=O)N1C=CN(c2cccc(C(F)(F)F)c2)CC1)N1C(=O)CCC1=O (stereo not given)
Drug metabolism [1]: metabolite_detected

O=C(C(CO)N1C(=O)CC(O)C1=O)N1C=CN(c2cccc(C(F)(F)F)c2)CC1 (stereo not given)
Drug metabolism [1]: metabolite_detected

O=C(C(CO)N1C(=O)CCC1O)N1CCN(c2cccc(C(F)(F)F)c2)CC1 (stereo not given)
Drug metabolism [1]: metabolite_detected

CC(C(=O)N1CCN(c2ccc(O)c(C(F)(F)F)c2)CC1)N1C(=O)CCC1=O (stereo not given)
Drug metabolism [1]: metabolite_detected

CC1(C)O[C@@H]2[C@@H](CO[C@@]3(COS(N)(=O)=O)OC(C)(C)O[C@@H]23)O1
inhibition [2]: 3.1%

NC(=O)N1c2ccccc2C=Cc2ccccc21
inhibition [3]: 4.6%
inhibition [4]: 2.7%
inhibition [5]: 17.4%
inhibition [6]: 33.6%

CC(C(=O)N1CCN(c2ccccc2)CC1)N1C(=O)CCC1=O (racemic)
Activity [7]: 100%
Activity [8]: 0%
Activity [9]: 50%
Activity [10]: 0%
Activity [11]: 0%
ED50 [12]: 164 mg/kg
Activity [13]: 50%
Activity [14]: 0%
Activity [15]: 50%

CC(C(=O)N1CCN(c2cccc(Cl)c2)CC1)N1C(=O)CCC1=O (racemic)
Activity [7]: 75%
Activity [8]: 50%
Activity [16]: 100%
Activity [17]: 100%
Activity [9]: 100%
Activity [18]: 75%
Ratio TD50/ED50 [19]: 2.9
Activity [10]: 50%
ED50 [20]: 119 mg/kg
Ratio TD50/ED50 [21]: 1.69
Activity [22]: 75%
Activity [23]: 75%
ED50 [24]: 50.4 mg/kg
Activity [11]: 75%
Activity [25]: 50%
Ratio TD50/ED50 [26]: 4
Activity [13]: 75%
Activity [27]: 75%
Activity [28]: 25%
Activity [29]: 25%
ED50 [30]: 69.6 mg/kg
TD50 at 0.5 h [31]: 202 mg/kg
Activity [32]: 50%
Activity [33]: 75%
Activity [34]: 75%
Activity [14]: 0%
Activity [15]: 50%
